Source: ChEMBL document CHEMBL4387756, “Discovery of DC_H31 as potential mutant IDH1 inhibitor through NADPH-based high throughput screening” (Bioorg Med Chem, 2019)
Calls of active or inactive are those of the source. The calls are words filed in the database; no cut-off is given here.

What was measured:
[1] = target: T1, Isocitrate dehydrogenase [NADP] cytoplasmic (Homo sapiens, UniProt O75874, R132C); test: Inhibition of N-terminal 6-His-tagged IDH1 R132C mutant (unknown origin) expressed in Escherichia coli BL21 cells using alpha-KG as substrate in presence of NADPH incubated for 40 mins by fluorescence assay
Summary of the method: (§1)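 His-tagged-free description: E. coli BL21 expressed, affinity-purified enzyme, 100 nmol/L R132H or 20 nmol/L R132C. Remaining NADPH was read by fluorescence (ex 355/em 460 nm). Dose-response started at 50 µmol/L, seven dilution steps. IC50 is the mean of three determinations.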

[2] = target: T2, Isocitrate dehydrogenase [NADP] cytoplasmic (Homo sapiens, UniProt O75874); test: Inhibition of N-terminal 6-His-tagged wild type IDH1 (unknown origin) expressed in Escherichia coli BL21 cells using alpha-KG as substrate in presence of NADPH incubated for 40 mins by fluorescence assay
[3] = target: T3, Isocitrate dehydrogenase [NADP] cytoplasmic (Homo sapiens, UniProt O75874, R132H); test: Inhibition of N-terminal 6-His-tagged IDH1 R132H mutant (unknown origin) expressed in Escherichia coli BL21 cells using alpha-KG as substrate in presence of NADPH incubated for 40 mins by fluorescence assay; summary of the method: as §1
[4] = test system: Isocitrate dehydrogenase [NADP] cytoplasmic (Homo sapiens), O75874 [R132C]; test: Inhibition of IDH1 R132C mutant in human HT1080 cells assessed as induction of differentiation by measuring increase in GFAP protein expression after at 0.125 to 1 umol/L 6 days by Western blot analysis; format: cell-based
Summary of the method: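 HT1080 cells in 6-well plates received indicated concentrations or DMSO for 6 days after attachment. BCA-quantified lysates were resolved on 12% SDS-PAGE and transferred to nitrocellulose. Membranes were blocked in 5% milk, probed overnight at 4 °C with anti-GFAP and anti-GAPDH, then with HRP secondary for 2 h, and detected by ECL.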

[5] = test system: U-87 MG; test: Antiproliferation activity against human U87MG cells assessed as reduction in cell viability after 72 hrs by Cell Titer-Glo luminescent assay; format: functional, cell-based, U-87MG ATCC
Summary of the method: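 HT1080 (endogenous IDH1-R132C) and U-87 MG cells kept in DMEM with 10% FBS and 1% penicillin/streptomycin at 37 °C, 5% CO2. Cells were seeded in 96-well plates and, after attachment, exposed to a concentration range for 72 h in triplicate with matched DMSO control. Viable fraction was read by CellTiter-Glo luminescence. IC50 came from a nonlinear curve fit.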

[6] = target: T1, Isocitrate dehydrogenase [NADP] cytoplasmic; test: Binding affinity to N-terminal 6-His-tagged IDH1 R132C mutant (unknown origin) expressed in BL21 cells assessed as equilibrium dissociation constant by SPR assay
Summary of the method: (§2)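 Assay ran on a Biacore T200 at 25 °C in HBS (10 mmol/L HEPES pH 7.4, 150 mmol/L NaCl, 0.1% DMSO). Bacterially expressed, affinity-purified protein was diluted in 10 mmol/L sodium acetate and amine-coupled to a CM5 chip. Analyte ranged 25–0.78 µmol/L for R132H/C and 50–1.56 µmol/L for WT, flowed at 30 µL/min. Association 120 s, dissociation 150 s. KD from a steady-state model.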

[7] = Selectivity ratio of IC50 for human HT1080 cells to IC50 for human U87MG cells; format: functional
[8] = test system: HT-1080; test: Antiproliferation activity against human HT1080 cells assessed as reduction in cell viability after 72 hrs by Cell Titer-Glo luminescent assay; conditions: HT-1080, 72 h
[9] = test system: Isocitrate dehydrogenase [NADP] cytoplasmic (Homo sapiens), O75874 [R132C]; test: Inhibition of IDH1 R132C mutant in human HT1080 cells assessed as induction of differentiation by measuring decrease in SOX2 mRNA expression at 1 umol/L after 6 days by qRT-PCR analysis; format: cell-based
Summary of the method: (§3)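 HT1080 cells in 6-well plates were exposed to 1 µmol/L compound or DMSO for 6 days. RNA was extracted with Trizol, reverse transcribed, and SOX2 and GFAP expression measured by SYBR Green real-time PCR. Values are mean ±SD of three replicates.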

[10] = test system: Isocitrate dehydrogenase [NADP] cytoplasmic (Homo sapiens), O75874 [R132C]; test: Inhibition of IDH1 R132C mutant in human HT1080 cells assessed as induction of differentiation by measuring increase in GFAP mRNA expression at 1 umol/L after 6 days by qRT-PCR analysis; format: cell-based; summary of the method: as §3
[11] = target: T2, Isocitrate dehydrogenase [NADP] cytoplasmic; test: Binding affinity to N-terminal 6-His-tagged wild type IDH1 (unknown origin) expressed in BL21 cells assessed as equilibrium dissociation constant by SPR assay; summary of the method: as §2
[12] = target: T3, Isocitrate dehydrogenase [NADP] cytoplasmic; test: Binding affinity to N-terminal 6-His-tagged IDH1 R132H mutant (unknown origin) expressed in BL21 cells assessed as equilibrium dissociation constant by SPR assay; summary of the method: as §2

Chain of Isocitrate dehydrogenase [NADP] cytoplasmic (Homo sapiens), O75874 [R132C] (O75874 whole entry R132C): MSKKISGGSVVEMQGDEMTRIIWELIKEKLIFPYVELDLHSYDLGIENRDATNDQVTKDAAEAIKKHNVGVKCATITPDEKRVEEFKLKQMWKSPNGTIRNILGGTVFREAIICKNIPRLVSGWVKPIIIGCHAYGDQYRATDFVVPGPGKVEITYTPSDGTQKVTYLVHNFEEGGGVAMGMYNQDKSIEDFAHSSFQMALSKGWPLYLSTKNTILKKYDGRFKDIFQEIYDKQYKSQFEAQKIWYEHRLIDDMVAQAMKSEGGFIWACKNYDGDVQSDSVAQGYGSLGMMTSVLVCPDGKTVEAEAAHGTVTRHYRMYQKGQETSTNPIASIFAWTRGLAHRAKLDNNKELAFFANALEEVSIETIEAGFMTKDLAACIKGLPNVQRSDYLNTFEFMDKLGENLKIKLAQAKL
T1 sequence (O75874 2-414 R132C limits assumed): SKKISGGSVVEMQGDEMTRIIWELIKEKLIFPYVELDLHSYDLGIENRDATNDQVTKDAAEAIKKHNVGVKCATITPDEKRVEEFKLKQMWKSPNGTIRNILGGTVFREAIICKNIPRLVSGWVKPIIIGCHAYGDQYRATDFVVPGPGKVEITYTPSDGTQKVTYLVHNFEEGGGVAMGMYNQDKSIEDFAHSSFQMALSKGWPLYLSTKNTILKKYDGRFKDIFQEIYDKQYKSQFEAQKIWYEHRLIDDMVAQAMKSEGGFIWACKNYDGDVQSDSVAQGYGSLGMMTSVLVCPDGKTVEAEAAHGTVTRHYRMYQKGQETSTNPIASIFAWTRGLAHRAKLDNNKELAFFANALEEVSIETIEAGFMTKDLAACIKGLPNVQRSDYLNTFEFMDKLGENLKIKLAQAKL
T3 sequence (O75874 2-414 R132H limits assumed): as the sequence (O75874 2-414 R132C limits assumed) above, with C131H counted along it
T2 sequence (O75874 whole entry): as the sequence (O75874 whole entry R132C) above, with C132R counted along it

| SMILES | IC50 [1] [µM] | IC50 [2] [µM] | IC50 [3] [µM] | other results |
| --- | --- | --- | --- | --- |
| CC(C)N1CCN(C(c2cc(C(C)(C)C)c(O)c(C(C)(C)C)c2)c2ccccn2)CC1 (stereo not drawn) | 7 | 3 | 4.76 | – |
| CC(C)(C)c1cc(C(c2ccccn2)N2CCN(CC3CC3)CC2)cc(C(C)(C)C)c1O (stereo not drawn) | 18 | 31 | > 50 | – |
| CC(C)(C)c1cc(C(c2ccccn2)N2CCN(C3CCCCC3)CC2)cc(C(C)(C)C)c1O (stereo not drawn) | > 50 | > 50 | > 50 | – |
| CC(C)(C)c1cc(C(c2ccccn2)N2CCOCC2)cc(C(C)(C)C)c1O (stereo not drawn) | 2.7 | 43.7 | 0.41 | inhibition [4]: Active; IC50 [5]: 48.7 µM; Kd [6]: 0.72 µM; Ratio IC50 [7]: 10; IC50 [8]: 5 µM; inhibition [9]: Active; inhibition [10]: Active; Kd [11]: > 50 µM; Kd [12]: 3.8 µM |
| CCN1CCN(C(c2cc(C(C)(C)C)c(O)c(C(C)(C)C)c2)c2ccccn2)CC1 (stereo not drawn) | 4.8 | 6.4 | 12 | – |
| CC(C)(C)c1cc(C(SC2CCCCC2)c2ccccn2)cc(C(C)(C)C)c1O (stereo not drawn) | > 50 | > 50 | > 50 | – |
| CC(C)(C)c1cc(C(c2cccc(F)c2)N2CCOCC2)cc(C(C)(C)C)c1O (stereo not drawn) | > 50 | > 50 | > 50 | – |
| Cc1ccccc1C(C(=O)NC1CCCCC1)N(C(=O)Cn1ccnc1C)c1cccc(F)c1 (stereo not drawn) | – | – | 0.082 | – |
| CC(C)(C)c1cc(C(OC2CCCCC2)c2ccccn2)cc(C(C)(C)C)c1O (stereo not drawn) | > 50 | > 50 | > 50 | – |
| CC(C)(C)c1cc(C(c2ccccn2)N2CCN(C(C)(C)C)CC2)cc(C(C)(C)C)c1O (stereo not drawn) | 9 | 8.5 | > 50 | – |
| CC(C)(C)c1cc(C(c2ccccn2)N2CCOCC2)cc(C(C)(C)C)c1 (stereo not drawn) | > 50 | > 50 | > 50 | – |
| CN1CCN(C(c2cc(C(C)(C)C)cc(C(C)(C)C)c2)c2ccccn2)CC1 (stereo not drawn) | > 50 | > 50 | > 50 | – |
| CC(C)(C)c1cc(C(c2ccccn2)N2CCN(c3ccccc3)CC2)cc(C(C)(C)C)c1O (stereo not drawn) | > 50 | > 50 | > 50 | – |
| Cc1cccc(C(c2cc(C(C)(C)C)c(O)c(C(C)(C)C)c2)N2CCOCC2)n1 (stereo not drawn) | > 50 | > 50 | > 50 | – |
| CN1CCN(C(c2cc(C(C)(C)C)c(O)c(C(C)(C)C)c2)c2ccccn2)CC1 (stereo not drawn) | 4.9 | 50 | 3 | – |
| Cc1cccnc1C(c1cc(C(C)(C)C)c(O)c(C(C)(C)C)c1)N1CCOCC1 (stereo not drawn) | 4.7 | 0.8 | 20 | – |
| CCCCN1CCN(C(c2cc(C(C)(C)C)c(O)c(C(C)(C)C)c2)c2ccccn2)CC1 (stereo not drawn) | 9 | 12.8 | > 50 | – |
